ChEMBL document CHEMBL2034874, “5-acetyl-2-arylbenzimidazoles as antiviral agents. Part 4” (Eur J Med Chem, 2012)

Legend:
[1] = Inhibition of HCV NS5B polymerase; parameters: species or system Hepacivirus hominis
[2] = Cytotoxicity against MDBK cells after 48 to 96 hrs by MTT assay; format: cell-based, Bos taurus; details: cattle
Procedure, shortened: (§1)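 Mock-infected MDBK (6×10^5 cells/mL, MEM-E with 10% horse serum) or BHK (1×10^6 cells/mL, MEM-E with 10% FBS) cells incubated with serial compound dilutions at 37 °C and 5% CO2. Viability measured by MTT after 48–96 h. CC50 by linear regression against untreated controls.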

[3] = Cytotoxicity against BHK21 cells by MTT assay; format: cell-based, Mesocricetus auratus; details: hamster, BHK-21 cells; procedure, shortened: as §1
Yellow fever virus = assay: Antiviral activity against Yellow fever virus 17D infected in BHK21 cells assessed as inhibition of virus-induced cytopathogenicity after 3 to 4 days by MTT assay; format: functional, cell-based; details: BHK-21
[4] = Cytotoxicity against african green monkey Vero 76 cells after 48 to 96 hrs by MTT assay; format: cell-based; details: chlorocebus sabaeus
[5] = Cytotoxicity against human MT4 cells after 96 hrs by MTT assay; format: cell-based
Procedure, shortened: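 Exponentially growing MT-4 cells seeded at 1×10^5 cells/mL in RPMI-1640 with 10% FBS and incubated with serial compound dilutions at 37 °C and 5% CO2. Viability measured by MTT after 96 h. CC50 by linear regression against untreated controls.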

[6] = Antiviral activity against Human respiratory syncytial virus A2 ATCC VR-1540 infected in african green monkey Vero-76 cells assessed as reduction in viral plaque after 5 days by crystal violet staining; format: functional, cell-based; details: ATCC VR-1540, Vero 76, 120 h
Procedure, shortened: (§2)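 Vero-76 monolayers (2×10^5 cells/well) infected for 2 h at 50–100 PFU/well. Unadsorbed virus removed. D-MEM with 1% inactivated FBS, 0.75% methylcellulose and serial compound dilutions added. Incubation at 37 °C for 3 days (CVB-5, HSV-1) or 5 days (RSV). Fixed and stained with 50% ethanol/0.8% crystal violet, then plaques counted. EC50 by linear regression versus untreated controls.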

Coxsackievirus B5 = assay: Antiviral activity against Coxsackie virus type B5 Ohio-1 ATCC VR-29 infected in african green monkey Vero-76 cells assessed as reduction in viral plaque after 3 days by crystal violet staining; format: functional, organism-based; details: Enterovirus B, Ohio-1 ATCC VR-29, Vero 76, 72 h; procedure, shortened: as §2
[7] = Antiviral activity against BVDV1 NADL ATCC VR-534 infected in MDBK cells assessed as inhibition of virus-induced cytopathogenicity after 3 to 4 days by MTT assay; format: functional, cell-based, Bovine viral diarrhea virus 1-NADL; details: Bovine viral diarrhea virus isolates and strains, ATCC VR-534, MDBK
Procedure, shortened: (§3)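 BHK (5×10^4/well) or MDBK (3×10^4/well) cells grown to confluent monolayers overnight, infected at m.o.i. 0.01 in maintenance MEM-Earl with 0.5% inactivated FBS. Serially diluted compounds added after 1 h. Viability read by MTT after 3–4 days at 37 °C. Values are expressed as % of untreated controls, and EC50 is derived by linear regression. Duplicate samples.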

[8] = tested on: Mammalian orthoreovirus 1; assay: Antiviral activity against Reovirus 1 3651 ATCC VR-214 infected in BHK21 cells assessed as inhibition of virus-induced cytopathogenicity after 3 to 4 days by MTT assay; format: functional, organism-based; details: Mammalian orthoreovirus 1, 3651 ATCC VR-214, BHK-21; procedure, shortened: as §3
[9] = tested on: Vesicular stomatitis Indiana virus; assay: Antiviral activity against Vesicular stomatitis virus indiana ATCC VR-1540 infected in african green monkey Vero-76 cells assessed as reduction in viral plaque after 2 days by crystal violet staining; format: functional, organism-based; details: ATCC VR-1540, Vero 76, 48 h
[10] = tested on: Human immunodeficiency virus 1; assay: Antiviral activity against HIV1 3B infected in human MT4 cells assessed as inhibition of virus-induced cytopathogenicity after 4 days by MTT assay; format: functional, organism-based; details: Human immunodeficiency virus 1, 3B, MT4, 96 h
Procedure, shortened: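 MT-4 cells (1×10^4/well) in RPMI with serial compound dilutions, infected with HIV-1 IIIB at 100 CCID50 (m.o.i. 0.01). Viability measured by MTT after 4 days at 37 °C. EC50 for 50% protection from cytopathogenicity obtained by linear regression against untreated controls.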

Human alphaherpesvirus 1 = assay: Antiviral activity against Herpes simplex virus type 1 KOS ATCC VR-1493 infected in african green monkey Vero-76 cells assessed as reduction in viral plaque after 3 days by crystal violet staining; format: functional, organism-based; details: Human alphaherpesvirus 1, KOS ATCC VR1493, Vero 76, 72 h; procedure, shortened: as §2
Hepatitis C virus = assay: Antiviral activity against Hepatitis C virus genotype 1b infected in human GS4.1 cells assessed as inhibition of viral replication after 72 hrs by ELISA; format: functional, organism-based, Hepacivirus hominis
Procedure, shortened: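 Huh-7 cells carrying the genotype 1b replicon (GS4.1) seeded at 7.5×10^3/well with two-fold serial dilutions, top 75 µM, for 72 h at 37 °C. Cells fixed in acetone–methanol. NS4A quantified by ELISA with anti-NS4A antibody A-236, peroxidase conjugate and o-phenylenediamine, read at 492 nm. EC50 from four-parameter sigmoidal fit. Replicon-free Huh-7 served as negative control.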

Poliovirus 1 = assay: Antiviral activity against Polio virus type 1 strain sabin ATCC VR-1562 infected in african green monkey Vero-76 cells assessed as reduction in viral plaque after 2 days by crystal violet staining; format: functional, cell-based, Human poliovirus 1 strain Sabin; details: Enterovirus C, ATCC VR-1562, Vero 76, 48 h
[11] = Cytotoxicity against human GS4.1 cells assessed as decrease in cell viability by Cell Titer glo assay; format: cell-based
Vaccinia virus = assay: Antiviral activity against Vaccinia virus Elstree-Lister ATCC VR-1549 infected in african green monkey Vero-76 cells assessed as reduction in viral plaque after 3 days by crystal violet staining; format: functional, organism-based; details: Orthopoxvirus vaccinia, Elstree-Lister ATCC VR-1549, Vero 76, 72 h
Coxsackievirus B2 = assay: Antiviral activity against Coxsackie virus type B2; format: functional, organism-based; details: Enterovirus B

SMILES | IC50 [1] | CC50 [2] | CC50 [3] | EC50 (Yellow fever virus) | CC50 [4] | CC50 at 96 h [5] | EC50 [6] | EC50 (Coxsackievirus B5) | EC50 [7] | EC50 [8] | EC50 [9] | EC50 [10] | EC50 (Human alphaherpesvirus 1) | EC50 (Hepatitis C virus) | EC50 (Poliovirus 1) | CC50 [11] | EC50 (Vaccinia virus) | EC50 (Coxsackievirus B2)
O=C(O)c1ccc2c(c1)nc(-c1ccoc1)n2C1CCCCC1 | 1600 nM | – | – | – | – | – | – | – | – | – | – | – | – | – | – | – | – | –
COc1ccc(-c2nc3cc(/C(C)=N/NC(N)=S)ccc3[nH]2)c(OC)c1 | – | > 100 µM | 28 µM | > 28 µM | > 100 µM | 72 µM | > 100 µM | > 100 µM | 0.8 µM | > 28 µM | > 100 µM | > 72 µM | > 100 µM | 1110 nM | > 100 µM | 11.3 µM | – | –
COc1ccc(-c2nc3cc(C(C)O)ccc3[nH]2)cc1 (configuration not stated) | – | > 100 µM | > 100 µM | > 100 µM | > 100 µM | ≥ 100 µM | > 100 µM | > 100 µM | > 100 µM | > 100 µM | > 100 µM | > 100 µM | > 100 µM | – | > 100 µM | – | > 100 µM | –
C/C(=N\NC(N)=S)c1ccc2[nH]c(-c3ccoc3)nc2c1 | – | > 100 µM | > 100 µM | > 100 µM | 100 µM | 86 µM | > 100 µM | > 100 µM | 8 µM | > 100 µM | > 100 µM | > 86 µM | > 100 µM | – | 100 µM | – | > 100 µM | –
CC(=O)c1ccc2c(c1)nc(-c1ccccc1)n2C1CCCCC1 | – | > 100 µM | 100 µM | 13.2 µM | 80 µM | 37 µM | 25 µM | > 80 µM | 60 µM | > 100 µM | > 80 µM | > 37 µM | > 80 µM | – | > 80 µM | – | > 80 µM | –
COc1ccc(-c2nc3cc(/C(C)=N/NC(N)=S)ccc3n2C2CCCCC2)c(OC)c1 | – | > 100 µM | 17 µM | > 17 µM | 20 µM | 17 µM | > 20 µM | > 20 µM | 4 µM | > 17 µM | > 20 µM | ≥ 17 µM | > 20 µM | – | > 20 µM | – | > 20 µM | –
C/C(=N\NC(N)=S)c1ccc2c(c1)nc(-c1ccccc1)n2C1CCCCC1 | – | 24 µM | 38 µM | 9 µM | 20 µM | 20 µM | > 20 µM | > 20 µM | 4.5 µM | > 38 µM | > 20 µM | 10 µM | > 20 µM | – | > 20 µM | – | > 20 µM | –
COc1ccc(-c2nc3cc(C(C)=O)ccc3n2C2CCCCC2)c(OC)c1 | – | 21 µM | 8.5 µM | > 8.5 µM | 70 µM | 21 µM | > 70 µM | > 70 µM | > 21 µM | > 85 µM | > 70 µM | > 21 µM | > 70 µM | – | > 70 µM | – | > 70 µM | –
Nc1ccc(/C=C/c2nc3ccccc3[nH]2)cc1 | – | – | – | – | – | – | – | – | – | – | – | – | – | – | – | – | – | 7 µM
CC(=O)c1ccc2[nH]c(-c3ccc(-c4ccc([N+](=O)[O-])cc4)cc3)nc2c1 | – | – | – | 0.5 µM | – | – | – | – | – | – | – | – | – | – | – | – | – | 1 µM
COc1ccc(-c2nc3cc(C(C)=O)ccc3n2C2CCCCC2)cc1 | – | > 100 µM | > 100 µM | 13.4 µM | 30 µM | 27 µM | > 30 µM | > 30 µM | 21 µM | > 100 µM | > 30 µM | > 27 µM | > 30 µM | – | > 30 µM | – | > 30 µM | –
O=C(O)c1ccc2c(c1)nc(-c1ccccn1)n2C1CCCCC1 | 4300 nM | – | – | – | – | – | – | – | – | – | – | – | – | – | – | – | – | –
COc1ccc(-c2nc3cc(/C(C)=N/O)ccc3[nH]2)c(OC)c1 | – | > 100 µM | > 100 µM | > 100 µM | > 100 µM | ≥ 100 µM | > 100 µM | 43 µM | 17 µM | > 100 µM | > 100 µM | > 100 µM | > 100 µM | – | > 100 µM | – | > 100 µM | –
C/C(=N\NC(N)=S)c1ccc2c(c1)nc(-c1ccc(Cl)cc1)n2C1CCCCC1 | – | > 100 µM | > 100 µM | > 100 µM | > 100 µM | 17 µM | > 100 µM | > 100 µM | > 100 µM | > 100 µM | > 100 µM | ≥ 17 µM | > 100 µM | – | > 100 µM | – | > 100 µM | –
Nc1ccc(/C=C/c2nc3cc(Cl)ccc3[nH]2)cc1 | – | – | – | – | – | – | – | – | – | – | – | – | – | – | – | – | – | 7 µM
